Screening results from PubChem.
A selection: hits, their analogues and other compounds. The true share with any hit is near 2.5%.
CDK5 p35 inh = inhibitors of human CDK5/p35 kinase, primary screen, biochemical, single concentration | Recombinant CDK5/p35, ADP-Glo luminescence, 60 min | 330,000 compounds, 0.01% hits | AID 488839, 2010 | Cyclin-dependent kinase 5 (Homo sapiens) + Cyclin-dependent kinase 5 activator 1 (Homo … | inhibition, % at 10 µM;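 active means highest replicate inhibition of at least 50% and at least 75% of replicates reaching 50%; inconclusive means only one of the two criteria met; inactive means both criteria failed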
Target sequence (Q00535 whole entry, looked up): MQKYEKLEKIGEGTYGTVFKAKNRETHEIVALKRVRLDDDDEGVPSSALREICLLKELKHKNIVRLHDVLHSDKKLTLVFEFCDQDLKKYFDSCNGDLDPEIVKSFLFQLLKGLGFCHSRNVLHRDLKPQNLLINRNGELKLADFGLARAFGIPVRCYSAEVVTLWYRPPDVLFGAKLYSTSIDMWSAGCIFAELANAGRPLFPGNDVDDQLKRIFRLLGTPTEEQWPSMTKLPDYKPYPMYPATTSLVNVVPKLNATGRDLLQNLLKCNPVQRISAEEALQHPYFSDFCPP
Target sequence (Q15078 whole entry, looked up): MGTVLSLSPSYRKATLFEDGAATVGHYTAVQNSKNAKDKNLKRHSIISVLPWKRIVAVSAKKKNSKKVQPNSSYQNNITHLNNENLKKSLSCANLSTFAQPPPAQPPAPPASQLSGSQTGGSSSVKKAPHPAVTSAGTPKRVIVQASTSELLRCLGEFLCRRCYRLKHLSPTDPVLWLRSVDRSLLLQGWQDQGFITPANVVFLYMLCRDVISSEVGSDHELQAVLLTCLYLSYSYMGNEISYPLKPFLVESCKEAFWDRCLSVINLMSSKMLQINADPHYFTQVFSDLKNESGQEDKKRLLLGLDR
DYRK1A inh = rat Dyrk1A kinase inhibitors, primary screen, biochemical, single point, plate reader; ADP-Glo luminescence, NFATc1 peptide; 310,000 compounds, 0.43% hits; inhibition, % at 12.5 µM
NSD2 HMT inh = NSD2 histone methyltransferase inhibitors, primary screen, biochemical, AlphaScreen, single concentration, set 2; Histone-lysine N-methyltransferase NSD2 (Homo sapiens), O96028; NSD2 peptide methylation, 120 min; inhibition, % at 12.5 µM; 310,000 compounds, 0.54% hits
SR-BI HDL uptake = inhibitors of SR-BI mediated HDL lipid uptake, primary screen, ldlA[mSR-BI] cells, fluorescence, single point; 320,000 compounds, 0.96% hits; inhibition, % at 12.5 µM; ldlA[mSR-BI] CHO cells, DiI-HDL uptake fluorescence, 3 h; AID 488896, 2010;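 active means mean replicate inhibition of at least 70% and a set share of replicates each scoring 70 or more; inconclusive means meets just one of the two criteria; inactive means fails both criteria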
SR-BI DiI-HDL act = activators of SR-BI mediated DiI-HDL uptake, primary screen, ldlA[mSR-BI] CHO cells, DiI fluorescence; 3 h; 100 = double the neutral-control signal; activation, % at 12.5 µM; 320,000 compounds, 0.096% hits;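 active means mean replicate activation of at least 60% and every replicate at or above 60%; inconclusive means mean or all-replicate condition met, but not both; inactive means mean below 60% and not all replicates reaching 60%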
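Test system: SR-BI-overexpressing, LDLR-lacking CHO cells; Medium: Ham's F12 with 0.5% BSA, HEPES 25 mM, pH 7.4; Schedule: 3 h, 37 °C; Technique: bottom-read fluorescence, 550/595 nm.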
dFosB act = activators of delta FosB homodimer, primary screen, biochemical, fluorescence polarization, TAMRA-CDK5 oligo, single point. 340,000 compounds, 0.99% hits. purified delta FosB; percent of positive-control signal above neutral wells. activation, % at 25 µM. AID 493131, 2011;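 active means mean activation above about 17%, with every replicate also reaching it, limit read from the data, passing the limit was not always enough; inconclusive means only one of the two conditions met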
Numbers stand for hits; n = inactive; u = inconclusive; x = not tested or not shown. Unless noted, no stated cut-off is given here; in the data, active means inhibition above about 50%; inactive means the rest.

SMILES	CDK5 p35 inh	DYRK1A inh	NSD2 HMT inh	SR-BI HDL uptake	SR-BI DiI-HDL act	dFosB act
CC(=O)c1c(C(C)=O)c(C)n(-c2nc(-c3ccc(C)c(C)c3)c(C)s2)c1C	n	n	n	76	n	n
Cc1ccc(Cn2ccsc2=NC(=O)COC(=O)c2ccc(NC(=O)CC#N)cc2)cc1	n	n	n	76.8	n	n
O=[N+]([O-])c1ccc(NN=Cc2cccc(O)c2)nc1	n	n	n	n	n	n
CC1N(C)c2cc(NC(=O)c3ccco3)c(P(=O)(Nc3ccc([N+](=O)[O-])cc3)N3CCOCC3)cc2C1(C)C (centres undefined)	n	n	n	n	n	u
Cc1cc(/C=N/NC(=O)c2cccc([N+](=O)[O-])c2)c(C)n1-c1ccc(Cl)cc1Cl	n	n	n	89	n	n
CC1(C)OC(c2ccccc2)=C/C(=C/C=N/NC(=O)c2ccncc2)O1	n	n	n	90	n	n
O=C(CN1C(=O)NC2(CCCCC2)C1=O)Nc1ccc(N2CCCCC2)cc1	n	n	n	n	n	n
Nn1c(SCc2cccc3ccccc23)nnc1-c1n[nH]c2c1CCC2	x	x	n	x	x	x
CCn1c(=O)c2cc(C(=O)NCc3cccs3)sc2c2ccccc21	n	n	x	71	n	n
COc1cc(C(=O)NCC(=O)N/N=C/c2ccco2)cc(OC)c1OC	n	n	n	n	n	n
CC1CCN(S(=O)(=O)c2ccc3c(c2)oc(=O)n3CC(=O)N2c3ccccc3CC2C)CC1 (centres undefined)	n	n	x	73	n	n
Cc1c(CCC(=O)NCCCn2ccnc2)c(=O)oc2c(C)c3oc4c(c3cc12)CCCC4	n	n	x	n	n	n
CCOC(=O)C1=C(COC(=O)/C=C/c2ccc(OCC)c(OC)c2)NC(=O)NC1C (centres undefined)	n	n	n	83	n	n
COc1ccc(CN2CCn3ncc(C(=O)Nc4cc(C)cc(C)c4)c3C2=O)cc1	n	n	n	74	n	n
COc1cc(/C=N/NC(=O)c2nc(-c3ccccc3)n(-c3ccccc3)n2)ccc1O	n	n	n	n	n	n
COc1ccc(Cl)cc1C(=O)Nc1ccc(NC(=O)c2ccco2)cc1	n	n	n	82	n	n
CCOc1ccccc1Nc1nnc(SCC(=O)Nc2nc(-c3ccc(OC)cc3)cs2)s1	n	x	n	76	n	n
CCCN(CC1CC1)c1c2c(nc3ncnn13)CCCC2	x	x	n	x	x	x
COc1cccc(OC)c1C(=O)Oc1ccc2c(C)cc(=O)oc2c1	x	x	n	x	x	x
CCC(C)C(NC(=O)C1CCC(C)CC1)C(=O)Nc1ccc(OC)cc1OC (centres undefined)	n	n	x	79	n	n
Cc1cccc(-n2c(N)c(-c3nc4ccccc4n3C)c3nc4ccccc4nc32)c1	n	n	n	73	n	n
CCc1nc2c(OCc3ccc(F)cc3)cccn2c1N(C)C(=O)C(C)C	x	x	n	x	x	x
O=C(NCc1ccc2c(c1)OCO2)c1cc2n(n1)C(C(F)(F)F)CC(c1ccc3c(c1)OCO3)N2 (centres undefined)	n	n	n	n	n	21
O=C(N/N=C/c1ccc(O)c2ncccc12)c1cccc(Br)c1	n	n	n	72	n	n
Cc1cc(C)nc(SCc2ccc(Br)cc2)n1	n	n	n	n	n	n
SMILES	CDK5 p35 inh	DYRK1A inh	NSD2 HMT inh	SR-BI HDL uptake	SR-BI DiI-HDL act	dFosB act
Cc1ccc(-c2nnc(NCc3nc4ccccc4[nH]3)c3ccccc23)cc1S(=O)(=O)N1CCCCC1	n	n	n	n	n	80
CC1OC(CC(=O)O)CC2=C1C(=O)c1c(O)cccc1C2=O (centres undefined)	n	n	95	n	n	n
O=[N+]([O-])c1ccc(N/N=C/c2c[nH]c3ccccc23)c(S(=O)(=O)Nc2ccc(Cl)cc2)c1	n	n	n	94	n	n
CCOC(=O)c1cccc(NC(=O)c2ccc(NC(=O)c3ccco3)cc2)c1	n	n	n	n	x	16.3
O=C(Nc1ccccc1)c1ccc(Nc2c([N+](=O)[O-])cc([N+](=O)[O-])c3ccccc23)cc1	n	n	n	88	n	n
Cc1[nH]c(=O)[nH]c1C(=O)CCCCC(=O)OCC(=O)Nc1ccccn1	n	n	142	n	n	n
Cc1cccc(C(=O)c2c(N)sc3c2CCCC3)c1	n	n	n	n	n	n
O=C(N/N=C/c1cc(Br)ccc1O)c1ccncc1	n	n	n	120	n	n
CCC(C)c1ccc(NC(=O)CSc2nnc(-c3cccc(C)c3)n2C)cc1 (centres undefined)	x	x	n	x	x	x
COCCCN1CC(=O)N2C(c3cccc(OC)c3)c3[nH]c4ccccc4c3C[C@H]2C1=O (some centres undefined)	n	x	n	n	n	n
C=CCn1c(COc2ccc(C)cc2)nnc1SCC(=O)c1ccc(-c2ccccc2)cc1	x	x	n	x	x	x
Cc1cccc(C(=O)NNC(=O)c2c(-c3ccccc3Cl)noc2C)c1O	n	n	n	x	x	n
COc1ccc(-c2sc3cc4c(cc3c2C#CCO)OCO4)cc1	n	n	x	n	n	n
N#Cc1nc(-c2ccc(OCc3ccccc3)cc2)oc1N1CCOCC1	n	n	n	71.0	n	n
Oc1ccccc1Nc1nc(NCc2ccccc2)c2ccccc2n1	n	n	n	n	n	84.2
Nc1nc(-c2ccccc2)c(-c2ccccc2)s1	n	n	n	n	n	n
CCc1noc(C)c1C(=O)N1CCN(S(=O)(=O)c2c(C)cc(C)cc2C)CC1	n	n	n	n	n	n
COCCNC(=O)C1(C)Cc2c(-c3cccc(C(F)(F)F)c3)ccnc2O1 (centres undefined)	x	x	n	x	x	x
O=C(COc1ccccc1Cl)NCCCN1CCOCC1	n	n	n	n	n	n
CCN1C(=O)/C(=C2\C=Cc3ccccc3N2CC)SC1=S	n	n	n	74	n	n
CCS(=O)(=O)N1N=C(c2ccc(NS(C)(=O)=O)cc2)CC1c1ccccc1 (centres undefined)	n	n	n	n	n	46
CC1N(C)c2cc(NC(=O)c3ccco3)ccc2C1(C)C (centres undefined)	n	n	n	n	139.5	144.6
CN(C)c1ccc(C=NNC(=O)c2cccc3ccccc23)c(Cl)c1	n	n	n	75	n	n
NS(=O)(=O)c1ccc(NC(=O)COc2ncnc3c2cnn3-c2ccccc2)cc1	n	n	n	x	x	21
